Measurements reported in ChEMBL document CHEMBL1817666, “Bicephalic amphiphile architecture affects antibacterial activity” (2011).
The source made the active and inactive calls. The rule behind the calls is not given here.

Experiments:
Assay type in all cases: functional
[1] = system: Escherichia coli; test: Antibacterial activity against 2.5 x 10^6 CFU/mL Escherichia coli ATCC 25922 assessed as time required for bacterial killing at 100 uM by microscopy based bacterial killing assay
[2] = system: Enterococcus faecalis; test: Antibacterial activity against 5 x 10^5 CFU/mL Enterococcus faecalis ATCC 29212 incubated for 72 hrs followed by growing of cells on trypticase soy agar plate for 24 hrs by CLSI M07-A8 broth microdilution method
How it was run: (§1)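 After the 72 h, 37 °C Mueller-Hinton microdilution (5 × 10⁵ cfu/well, triplicate wells), 100 µl from each triplicate set is plated on trypticase soy agar and incubated 24 h. MBC is the lowest concentration giving no colonies. At least 3 repeats per organism.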

[3] = system: Pseudomonas aeruginosa; test: Antibacterial activity against 5 x 10^5 CFU/mL Pseudomonas aeruginosa Boston 41501 ATCC 27853 after 72 hrs by CLSI M07-A8 broth microdilution method
How it was run: (§2)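 Broth microdilution in Mueller-Hinton broth at 37 °C. Serially diluted compound added in triplicate wells, then overnight culture diluted to about 5 × 10⁶ cfu/mL inoculum, giving 5 × 10⁵ cfu/well. Inoculum checked by serial dilution and plating. Plates incubated 72 h at 37 °C. MIC is the lowest concentration with no growth visible by eye. At least 3 repeats per organism.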

[4] = system: Staphylococcus aureus; test: Antibacterial activity against 5 x 10^5 CFU/mL Staphylococcus aureus subsp. aureus ATCC 29213 incubated for 72 hrs followed by growing of cells on trypticase soy agar plate for 24 hrs by CLSI M07-A8 broth microdilution method; how it was run: as §1
[5] = system: Escherichia coli; test: Antibacterial activity against 5 x 10^5 CFU/mL Escherichia coli ATCC 25922 incubated for 72 hrs followed by growing of cells on trypticase soy agar plate for 24 hrs by CLSI M07-A8 broth microdilution method; how it was run: as §1
[6] = system: Enterococcus faecalis; test: Antibacterial activity against 2.5 x 10^6 CFU/mL Enterococcus faecalis ATCC 29212 assessed as time required for bacterial killing at 100 uM by microscopy based bacterial killing assay
[7] = system: Enterococcus faecalis; test: Antibacterial activity against 5 x 10^5 CFU/mL Enterococcus faecalis ATCC 29212 after 72 hrs by CLSI M07-A8 broth microdilution method; how it was run: as §2
[8] = system: Staphylococcus aureus; test: Antibacterial activity against 2.5 x 10^6 CFU/mL Staphylococcus aureus subsp. aureus ATCC 29213 assessed as time required for bacterial killing at 100 uM by microscopy based bacterial killing assay
[9] = system: Pseudomonas aeruginosa; test: Antibacterial activity against 5 x 10^5 CFU/mL Pseudomonas aeruginosa Boston 41501 ATCC 27853 incubated for 72 hrs followed by growing of cells on trypticase soy agar plate for 24 hrs by CLSI M07-A8 broth microdilution method; how it was run: as §1
[10] = system: Staphylococcus aureus; test: Antibacterial activity against 5 x 10^5 CFU/mL Staphylococcus aureus subsp. aureus ATCC 29213 after 72 hrs by CLSI M07-A8 broth microdilution method; how it was run: as §2
[11] = system: Escherichia coli; test: Antibacterial activity against 5 x 10^5 CFU/mL Escherichia coli ATCC 25922 after 72 hrs by CLSI M07-A8 broth microdilution method; how it was run: as §2

Compound	Time [1] [h]	MBC [2] [µM]	MIC ([3]; Boston 41501 ATCC 27853, 72 h) [µM]	MBC [4] [µM]	MBC [5] [µM]	Time [6] [h]	MIC ([7]; ATCC 29212, 72 h) [µM]	Time [8] [h]	MBC [9] [µM]	MIC ([10]; ATCC 29213, 72 h) [µM]	MIC ([11]; ATCC 25922, 72 h) [µM]	Activity [1]	Activity [6]	Activity [8]	MIC [3] [µM]	MIC [7] [µM]	MIC [10] [µM]	MIC [11] [µM]
CCCCCCCCCCOc1ccc(C[N+](C)(C)C)cc1.[Br-]	0.5	16	250	8	63	0.5	16	0.5	250	8	63							
CCCCCCCCCCCCOc1cc(C[N+](C)(C)C)ccc1C[N+](C)(C)C		125	> 500	31	500		125		> 500	31	500	inactive	inactive	inactive				
N,N,N-trimethylhexadecan-1-aminium bromide		4		4	63				> 500						> 500	4	4	63
CCCCCCCCCCCCCCOc1ccc(C[N+](C)(C)C)cc1.[Br-]		16	> 500	6	> 500	0.25	16	0.25	> 500	6	> 500	inactive						
CCCCCCCCCCCCCCCCOc1cc(C[N+](C)(C)C)cc(C[N+](C)(C)C)c1.[Br-].[Br-]	0.25	31	125	8	63	0.25	31	0.25	125	8	63							
CCCCCCCCCCCC[N+](C)(C)C		125	> 500	63	250		125		> 500	63	250							
CCCCCCCCCCCCCCCCOc1cc(C[N+](C)(C)C)ccc1C[N+](C)(C)C.[Br-].[Br-]	2	50	125	16	63		50	24	125	16	63		inactive					
CCCCCCCCCCCCCCCCCCOc1cc(C[N+](C)(C)C)ccc1C[N+](C)(C)C.[Br-].[Br-]	0.5	31	250	16	63	0.25	31	0.25	250	16	63							
CCCCCCCCCCCCCCOc1c(C[N+](C)(C)C)cccc1C[N+](C)(C)C.[Br-].[Br-]		50	500	16	125		50	48	500	16	125	inactive	inactive					
CCCCCCCCCCOc1cc(C[N+](C)(C)C)ccc1C[N+](C)(C)C		500	> 500	250	> 500		500		> 500	250	> 500	inactive	inactive	inactive				
CCCCCCCCCCCCCCOc1cc(C[N+](C)(C)C)ccc1C[N+](C)(C)C.[Br-].[Br-]	72	31	250	16	63	48	31	48	250	16	63							
CCCCCCCCCCCCCCOc1cccc(C[N+](C)(C)C)c1C[N+](C)(C)C.[Br-].[Br-]	0.5	31	125	6	63	24	31	1	125	6	63							
CCCCCCCCCCCCCCOc1cc(C[N+](C)(C)C)cc(C[N+](C)(C)C)c1.[Br-].[Br-]	1	31	63	4	31	0.25	31	0.25	63	4	31							
CCCCCCCCCCCCOS(=O)(=O)[O-].[Na+] [SODIUM LAURYL SULFATE]		500	> 500	250	> 500		500		> 500	250	> 500							
CCCCCCCCCCCCCCOc1ccc(C[N+](C)(C)C)cc1C[N+](C)(C)C.[Br-].[Br-]	1	16	125	6	31	2	16	1	125	6	31							
